27 compounds from PMC6530469 (Biochemical pharmacology, 2018) can be followed below.

SMILES strings stand for the structures. Like-named read-outs stand apart in the source and are kept apart here. Where only a bound is given, the exact number is not on record here.

In assay [1] the target is T1, hA3AR-NanoBit-βarr2 (A3AR-LgBit with SmBit-βarr2) (Homo sapiens, UniProt P0DMS8). Put plainly: cell-based. The settings on record: HEK-293T, read-out: Stable A3AR NanoBit® HEK293T cell line^A / Emax (%).
T1 sequence (P32121 whole entry partner, one chain of several): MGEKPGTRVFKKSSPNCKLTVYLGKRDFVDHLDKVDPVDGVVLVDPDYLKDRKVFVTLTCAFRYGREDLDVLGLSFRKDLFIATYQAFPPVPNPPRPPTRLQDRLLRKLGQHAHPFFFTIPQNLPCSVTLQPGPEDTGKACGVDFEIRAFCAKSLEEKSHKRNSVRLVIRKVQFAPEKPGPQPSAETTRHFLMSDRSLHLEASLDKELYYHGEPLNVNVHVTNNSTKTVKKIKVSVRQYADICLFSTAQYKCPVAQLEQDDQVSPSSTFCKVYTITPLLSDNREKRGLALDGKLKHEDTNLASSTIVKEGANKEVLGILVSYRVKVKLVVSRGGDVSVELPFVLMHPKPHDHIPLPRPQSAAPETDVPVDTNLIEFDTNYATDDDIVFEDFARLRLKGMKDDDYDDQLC
The target in assay [2] is T2, human A3AR (hA3AR) (Homo sapiens, UniProt P0DMS8).
T2 sequence (P0DMS8 1-318): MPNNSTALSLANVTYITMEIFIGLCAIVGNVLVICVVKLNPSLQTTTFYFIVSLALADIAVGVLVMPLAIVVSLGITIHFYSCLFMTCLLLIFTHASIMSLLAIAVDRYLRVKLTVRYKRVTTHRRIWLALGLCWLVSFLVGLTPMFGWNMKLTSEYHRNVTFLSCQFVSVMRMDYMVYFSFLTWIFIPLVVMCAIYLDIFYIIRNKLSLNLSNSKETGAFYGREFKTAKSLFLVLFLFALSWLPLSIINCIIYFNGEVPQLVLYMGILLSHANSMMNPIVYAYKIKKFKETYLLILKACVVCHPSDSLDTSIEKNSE
Put plainly: […]I-AB-MECA competition, CHO membranes. Format: binding.

Assay [3] deals with T2, human A3AR (hA3AR). Put plainly: cell-based. The settings on record: CHO, read-out: Stable A3AR CHO cell line^B / Emax (%).
In assay [4] the target is T1, hA3AR-NanoBit-βarr2 (A3AR-LgBit with SmBit-βarr2). Briefly: NanoBit βarr2 recruitment, luminescence AUC. Format: cell-based.
For assay [5], the target named is T2, human A3AR (hA3AR). Briefly: inhibition of forskolin-stimulated cAMP, CHO cells. The conditions noted are these: agonism; 10 µM forskolin, 10 µM rolipram, adenosine deaminase. Format: cell-based.
The target in assay [6] is T1, hA3AR-NanoBit-βarr2 (A3AR-LgBit with SmBit-βarr2). Briefly: cell-based. The conditions noted are these: HEK-293T, read-out: Stable A3AR NanoBit® HEK293T cell line^A / Emax (%). The source holds these as a separate data set.
Assay [7] concerns the target T2, human A3AR (hA3AR). Put plainly: inhibition of forskolin-stimulated cAMP, CHO cells. Format: cell-based.
For assay [8], the target named is T1, hA3AR-NanoBit-βarr2 (A3AR-LgBit with SmBit-βarr2). Put plainly: NanoBit βarr2 recruitment, luminescence AUC. Format: cell-based. The settings on record: agonism; stable HEK293T cells, room temperature, Opti-MEM I. The essentials: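 Stable HEK293T line retrovirally co-transduced with A3AR-LgBit and SmBit-βarr2, FACS-sorted on co-expressed EGFP/dNGFR. Cells on PDL-coated plates at 5×10^4/well overnight (37°C, 5% CO2), washed twice, detection reagent added, luminescence equilibrated. Agonist added at final 100 pM–25 µM (≤0.5% DMSO), luminescence followed ≥90 min. DMSO solvent blank (0.001–0.5%) in each run.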

Take `NCCNC(=O)Cc1ccc(NC(=O)Cc2ccc(Nc3ncnc4c3ncn4[C@@H]3O[C@H](CO)[C@@H](O)[C@H]3O)cc2)cc1` [ADAC, N^6-[4-[[[4-[[[(2-aminoethyl)amino]carbonyl]methyl]anilino]-carbonyl]methyl]phenyl]adenosine]: the Emax in assay [1] was 73.7 ± 3.1%; in assay [3], 103 ± 4%. Also, the affinity in assay [2], expressed as Ki, was 13.3 ± 3 nM. The compound further showed an EC50 in assay [4] of 245 nM.
In the case of `OC[C@H]1O[C@@H](n2cnc3c(NC4CCCC4)nc(Cl)nc32)[C@H](O)[C@@H]1O` [CCPA], in assay [5], the “LogEC50 (NA, not significantly active at 10 μM)” value is more than 10 µM. Besides, the values for the Emax in assay [1] and in assay [3] were 33.5 ± 2.7% and 0%, respectively.
`CCNC(=O)[C@H]1O[C@@H](n2cnc3c(N)nc(NCCc4ccc(CCC(=O)O)cc4)nc32)[C@H](O)[C@@H]1O` [CGS21680]: the Emax came to 99 ± 5.5% in assay [1] and 98 ± 5% in assay [3].
On to `OC[C@H]1O[C@@H](n2cnc3c(NC4CCCC4)ncnc32)[C@H](O)[C@@H]1O` [CPA], for which the Emax in assay [1] worked out at 56.9 ± 3.7%; in assay [3], 97 ± 4%.
As to `OC[C@H]1O[C@@H](n2cnc3c(NC4CCCC4)cc(Cl)nc32)[C@H](O)[C@@H]1O` [DCCA], in assay [6], the Emax stood at 5.8 ± 0.2%. In assay [2], this compound registered a Ki of 244 ± 37 nM. For the same compound, the EC50 in assay [4] is 1480 nM.
Regarding `CNC(=O)[C@H]1O[C@@H](n2cnc3c(NCc4cccc(I)c4)ncnc32)[C@H](O)[C@@H]1O` [IB-MECA], in assay [1], the Emax was found to be 78.4 ± 2.5%.
As to `Nc1nc(Cl)nc2c1ncn2[C@H]1[C@H](O)[C@H](O)[C@]2(CO)C[C@H]12` [MRS1873], the Emax in assay [1] turned out to be 13 ± 1.6%; in assay [3], 41 ± 5%.
On to `O[C@@H]1[C@H](O)[C@@H]2C[C@@H]2[C@H]1n1cnc2c(NCc3cccc(I)c3)nc(Cl)nc21` [MRS5127], for which the Emax in assay [1] amounted to 5.2 ± 0.4%. Moreover, the figures for the EC50 in assay [4] and in assay [7] were 24.5 nM and 12.6 nM, respectively.
`O[C@@H]1[C@H](O)[C@@H]2C[C@@H]2[C@H]1n1cnc2c(NC(C3CC3)C3CC3)nc(Cl)nc21` [MRS5474]: the Emax was determined as 9.8 ± 1.2% in assay [1] and 56 ± 4.8% in assay [3].
For the compound `CNC(=O)[C@@]12C[C@@H]1[C@@H](n1cnc3c(NC)nc(C#Cc4ccccc4Cl)nc31)[C@H](O)[C@@H]2O` [MRS5663], the Emax in assay [6] is 102 ± 3.6%. The same compound gave an EC50 in assay [4] of 5.62 nM.
On the same counts, the results for `CNC(=O)[C@@]12C[C@@H]1[C@@H](n1cnc3c(NCc4cccc(Cl)c4)nc(C#Cc4ccc(-c5ccccc5)cc4)nc31)[C@H](O)[C@@H]2O` [MRS5679] are 46.8 ± 3.3% and 1200 nM.
As to `CNC(=O)[C@@]12C[C@@H]1[C@@H](n1cnc3c(NCc4cccc(Cl)c4)nc(C#Cc4ccc(F)c(F)c4)nc31)[C@H](O)[C@@H]2O` [MRS5698], the Emax in assay [1] was found to be 83.5 ± 4.6%.
`CNC(=O)[C@@]12C[C@@H]1[C@@H](n1cnc3c(NC)nc(C#Cc4cccs4)nc31)[C@H](O)[C@@H]2O` [MRS5917]: the Emax in assay [1] turned out to be 91.6 ± 3.4%; in assay [3] it was 97.3 ± 2.9%.
On to `CNC(=O)[C@@]12C[C@@H]1[C@@H](n1cnc3c(NC)nc(C#Cc4ccccc4OC)nc31)[C@H](O)[C@@H]2O` [MRS5967], for which the Emax in assay [6] was found to be 92.5 ± 2.4%. The same compound showed an EC50 in assay [4] of 4.68 nM.
`CNC(=O)[C@@]12C[C@@H]1[C@@H](n1cnc3c(NC)nc(C#Cc4ccc(Cl)s4)nc31)[C@H](O)[C@@H]2O` [MRS5980]: the Emax in assay [6] amounted to 95 ± 4%.
With `CCNc1cc(C#Cc2ccc(Cl)s2)nc2c1ncn2[C@H]1[C@H](O)[C@H](O)[C@]2(C(=O)NC)C[C@H]12` [MRS7144], the results for the Emax in assay [1] and in assay [3] were 74.4 ± 2.3% and 95.5 ± 2.3%, respectively.
In the case of `CCCNc1nc(C#Cc2ccc(Cl)s2)nc2c1ncn2[C@H]1[C@H](O)[C@H](O)[C@]2(C(=O)NC)C[C@H]12` [MRS7154], the Emax in assay [6] came to 94.5 ± 4.8%. This compound showed an EC50 in assay [4] of 21.4 nM.
As for `CNC(=O)[C@@]12C[C@@H]1[C@@H](n1cnc3c(NC)nc(C#Cc4ccc(Cl)s4)cc31)[C@H](O)[C@@H]2O` [MRS7173], the Emax in assay [6] was found to be 78.2 ± 1.8%. Moreover, in assay [2], the affinity corresponds to a Ki of 1.56 ± 0.2 nM. Moreover, the EC50 in assay [4] was 55 nM.
On to `CNC(=O)[C@@]12C[C@@H]1[C@@H](n1cnc3c(C)nc(C#Cc4ccc(Cl)s4)nc31)[C@H](O)[C@@H]2O` [MRS7195], for which the Emax in assay [1] was found to be 84.5 ± 6.4%; in assay [3] it was 107 ± 26%.
Take `CNC(=O)[C@@]12C[C@@H]1[C@@H](n1cnc3cnc(C#Cc4ccc(Cl)s4)nc31)[C@H](O)[C@@H]2O` [MRS7220]: the Emax in assay [1] was 68.4 ± 5.3%; in assay [3], 97.8 ± 0.1%.
On to `CCOC(=O)[C@@]12C[C@@H]1[C@@H](n1cnc3c(NC)nc(C#Cc4ccc(Cl)s4)nc31)[C@H](O)[C@@H]2O` [MRS7232], for which the Emax in assay [6] was 13.6 ± 1.6%. In assay [2], this compound gave a Ki of 5.38 ± 0.03 nM. This compound gave an EC50 in assay [4] of 50.1 nM.
As for `CCOC(=O)[C@@]12C[C@@H]1[C@@H](n1ccc3c(NC)nc(C#Cc4ccc(Cl)s4)nc31)[C@H](O)[C@@H]2O` [MRS7299], the Emax in assay [3] is 1 ± 7%. For the same compound, the EC50 in assay [7] was more than 10000 nM. The “LogEC50 (NA, not significantly active at 10 μM)” value in assay [8] is more than 10 µM.
In the case of `CCNC(=O)[C@H]1O[C@@H](n2cnc3c(N)ncnc32)[C@H](O)[C@@H]1O` [NECA], the Emax in assay [3] was 103%.
Turning to `OC[C@H]1O[C@@H](n2cnc3c(NCc4ccccc4)ncnc32)[C@H](O)[C@@H]1O` [N^6-benzyl-adenosine], the Emax in assay [6] was 34.9 ± 2.3%. In addition, the EC50 in assay [4] is 851 nM.
With `OC[C@H]1O[C@@H](n2cnc3c(Nc4ccccc4)ncnc32)[C@H](O)[C@@H]1O` [N^6-phenyl-adenosine], in assay [6], the Emax came out at 75.8 ± 3%. For the same compound, in assay [2], the Ki turned out to be 14.9 ± 3.1 nM. It took 589 nM to reach a half-maximal effect in assay [4] (EC50).
As to `C[C@H](Cc1ccccc1)Nc1ncnc2c1ncn2[C@@H]1O[C@H](CO)[C@@H](O)[C@H]1O` [R-PIA], the Emax in assay [1] stood at 56.6 ± 1.9%; in assay [3] it was 102 ± 6%.
Turning to `C[C@@H](Cc1ccccc1)Nc1ncnc2c1ncn2[C@@H]1O[C@H](CO)[C@@H](O)[C@H]1O` [S-PIA], the Emax in assay [1] was 51 ± 1.4%; in assay [3] it was 97 ± 3%.

By Ki is commonly meant a measure of affinity in units of concentration, obtained from inhibition or displacement. Higher therefore signals a looser hold on the target. In general, EC50 refers to the concentration needed to bring the measured effect to its halfway point. Higher therefore signals a less potent agent.
